Measurements from ChEMBL document CHEMBL1155167, “Fluoroquinolone resistance in atypical pneumococci and oral streptococci: evidence of horizontal gene transfer of fluoroquinolone resistance determinants from Streptococcus pneumoniae” (2007).

What was measured:
Type in all cases: functional
Streptococcus oralis [1] = test: Antimicrobial activity against Streptococcus oralis ATCC 10557 with gyrA Ser114Gly, and parC Ser52Gly, Asn91Asp mutation by broth dilution method
Method in brief: (§1)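 Ciprofloxacin and levofloxacin MICs were determined by broth dilution following CLSI (formerly NCCLS) guidance. S. pneumoniae ATCC 6303 and ATCC 49619 served as control strains. Reference strains were S. mitis ATCC 49456 and S. oralis ATCC 10557. The clinical isolates came from patients at a Hong Kong teaching hospital.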

Streptococcus oralis [2] = test: Antimicrobial activity against Streptococcus oralis HK575 with gyrA Ser114Gly, Leu155Val and parC Ser52Gly, Asn91Asp, Pro140Ser mutation by broth dilution method; method in brief: as §1
Streptococcus oralis [3] = test: Antimicrobial activity against Streptococcus oralis HK232 with gyrA Ser114Gly, and parC Ser52Gly, Asn91Asp mutation by broth dilution method; method in brief: as §1
Streptococcus oralis [4] = test: Antimicrobial activity against Streptococcus oralis HK417 with gyrA Ser114Gly, and parC Ser52Gly, Asn91Asp mutation by broth dilution method; method in brief: as §1
Streptococcus oralis [5] = test: Antimicrobial activity against Streptococcus oralis HK496 with gyrA Ser114Gly, and parC Ser52Gly, Asn91Asp mutation by broth dilution method; method in brief: as §1
Streptococcus oralis [6] = test: Antimicrobial activity against Streptococcus oralis HK553 with gyrA Ser114Gly, and parC Ser52Gly, Asn91Asp mutation by broth dilution method; method in brief: as §1
Streptococcus oralis [7] = test: Antimicrobial activity against Streptococcus oralis HK62 with gyrA Ser114Gly, and parC Ser52Gly, Asn91Asp mutation by broth dilution method; method in brief: as §1
Streptococcus oralis [8] = test: Antimicrobial activity against Streptococcus oralis HK122 with gyrA Ser114Gly, and parC Ser52Gly, Asn91Asp mutation by broth dilution method; method in brief: as §1
Streptococcus oralis [9] = test: Antimicrobial activity against Streptococcus oralis HK123 with gyrA Ser114Gly, and parC Ser52Gly, Asn91Asp mutation by broth dilution method; method in brief: as §1
Streptococcus oralis [10] = test: Antimicrobial activity against Streptococcus oralis HK271 with gyrA Ser114Gly, and parC Ser52Gly, Asn91Asp mutation by broth dilution method; method in brief: as §1
Streptococcus oralis [11] = test: Antimicrobial activity against Streptococcus oralis HK300 with gyrA Ser114Gly, and parC Ser52Gly, Asn91Asp mutation by broth dilution method; method in brief: as §1
Streptococcus oralis [12] = test: Antimicrobial activity against Streptococcus oralis HK312 with gyrA Ser114Gly, and parC Ser52Gly, Asn91Asp mutation by broth dilution method; method in brief: as §1
Streptococcus oralis [13] = test: Antimicrobial activity against Streptococcus oralis HK51with gyrA Ser114Gly, and parC Ser52Gly, Asn91Asp mutation by broth dilution method; method in brief: as §1
Streptococcus oralis [14] = test: Antimicrobial activity against Streptococcus oralis HK299 with gyrA Ser114Gly, and parC Ser52Gly, Asn91Asp mutation by broth dilution method; method in brief: as §1
Streptococcus oralis [15] = test: Antimicrobial activity against Streptococcus oralis HK579 with gyrA Ser114Gly, and parC Ser52Gly, Asn91Asp mutation by broth dilution method; method in brief: as §1
Streptococcus oralis [16] = test: Antimicrobial activity against Streptococcus oralis HK587 with gyrA Ser114Gly, and parC Ser52Gly, Asn91Asp mutation by broth dilution method; method in brief: as §1
Streptococcus oralis [17] = test: Antimicrobial activity against Streptococcus oralis HK386 with gyrA Ser114Gly, and parC Ser52Gly, Asn91Asp mutation by broth dilution method; method in brief: as §1
Streptococcus oralis [18] = test: Antimicrobial activity against Streptococcus oralis HK619 with gyrA Ser114Gly, and parC Ser52Gly, Asn91Asp mutation by broth dilution method; method in brief: as §1
Streptococcus oralis [19] = test: Antimicrobial activity against Streptococcus oralis HK574 with gyrA Ser114Gly, Leu155Val, gyrB Ile385Val, Met483Thr, Ser494Thr and parC Ser52Gly, Asn91Asp mutation by broth dilution method; method in brief: as §1
Streptococcus oralis [20] = test: Antimicrobial activity against Streptococcus oralis HK816 with gyrA Ser81Leu, Ser114Gly and parC Ser52Gly, Ser79Tyr, Asn91Asp mutation by broth dilution method; method in brief: as §1
Streptococcus oralis [21] = test: Antimicrobial activity against Streptococcus oralis HK754 with gyrA Ser81Leu, Ser114Gly, gyrB Ser494Thr, parC Ser52Gly, Asp83Tyr, Asn91Asp and parE Arg447Ser mutation by broth dilution method; method in brief: as §1
Streptococcus mitis [22] = test: Antimicrobial activity against Streptococcus mitis ATCC 49456 with gyrA Ser114Gly, and parC Ser52Gly, Asn91Asp, Glu135Asp mutation by broth dilution method; method in brief: as §1
Streptococcus mitis [23] = test: Antimicrobial activity against Streptococcus mitis HK260 with gyrA Ser114Gly, and parC Ser52Gly, Asn91Asp mutation by broth dilution method; method in brief: as §1
Streptococcus mitis [24] = test: Antimicrobial activity against Streptococcus mitis HK141 with gyrA Ser114Gly, and parC Ser52Gly, Asn91Asp mutation by broth dilution method; method in brief: as §1
Streptococcus mitis [25] = test: Antimicrobial activity against Streptococcus mitis HK188 with gyrA Ser114Gly, and parC Ser52Gly, Asn91Asp, Glu135Asp mutation by broth dilution method; method in brief: as §1
Streptococcus mitis [26] = test: Antimicrobial activity against Streptococcus mitis HK651 with gyrA Ser114Gly, and parC Ser52Gly, Asn91Asp mutation by broth dilution method; method in brief: as §1
Streptococcus mitis [27] = test: Antimicrobial activity against Streptococcus mitis HK137453 with gyrA Ser114Gly, and parC Ser52Gly, Asn91Asp mutation by broth dilution method; method in brief: as §1
Streptococcus mitis [28] = test: Antimicrobial activity against Streptococcus mitis HK680 with gyrA Ser114Gly, and parC Ser52Gly, Asn91Asp mutation by broth dilution method; method in brief: as §1
Streptococcus mitis [29] = test: Antimicrobial activity against Streptococcus mitis HK125807 with gyrA Ser114Gly, and parC Ser52Gly, Asn91Asp mutation by broth dilution method; method in brief: as §1
Streptococcus mitis [30] = test: Antimicrobial activity against Streptococcus mitis HK467 with gyrA Ser114Gly, Leu155Val and parC Ser52Gly, Asn91Asp, mutation by broth dilution method; method in brief: as §1
Streptococcus mitis [31] = test: Antimicrobial activity against Streptococcus mitis HK666 with gyrA Ser114Gly, and parC Ser52Gly, Asn91Asp, Glu135Asp mutation by broth dilution method; method in brief: as §1
Streptococcus mitis [32] = test: Antimicrobial activity against Streptococcus mitis HK135786 with gyrA Ser114Gly, and parC Ser52Gly, Asn91Asp mutation by broth dilution method; method in brief: as §1
Streptococcus mitis [33] = test: Antimicrobial activity against Streptococcus mitis HK29 with gyrA Ser114Gly, and parC Ser52Gly, Asn91Asp mutation by broth dilution method; method in brief: as §1
Streptococcus mitis [34] = test: Antimicrobial activity against Streptococcus mitis HK677 with gyrA Ser81Leu, Ser114Gly, gyrB Ser494Thr, parC Ser52Gly, Asp83Tyr, Asn91Asp and parE Arg447Ser mutation by broth dilution method; method in brief: as §1
Streptococcus viridans [35] = test: Antimicrobial activity against Viridans streptococcus L2 with gyrA Ser114Gly, gyrB Ser494Thr and parC Ser52Gly, Asn91Asp mutation by broth dilution method; method in brief: as §1
Streptococcus viridans [36] = test: Antimicrobial activity against Viridans streptococcus L7 with gyrA Ser114Gly, gyrB Ser494Thr and parC Ser52Gly, Asn91Asp mutation by broth dilution method; method in brief: as §1
Streptococcus viridans [37] = test: Antimicrobial activity against Viridans streptococcus L16 with gyrA Ser114Gly, gyrB Ser494Thr and parC Ser52Gly, Asn91Asp mutation by broth dilution method; method in brief: as §1
Streptococcus viridans [38] = test: Antimicrobial activity against Viridans streptococcus L17 with gyrA Ser114Gly, gyrB Ser494Thr and parC Ser52Gly, Asn91Asp mutation by broth dilution method; method in brief: as §1
Streptococcus viridans [39] = test: Antimicrobial activity against Viridans streptococcus L18 with gyrA Ser114Gly, Asp142Asn, gyrB Ser494Thr and parE Ile460Val mutation by broth dilution method; method in brief: as §1
Streptococcus viridans [40] = test: Antimicrobial activity against Viridans streptococcus L19 with gyrA Ser114Gly, gyrB Ser494Thr, parC Ser52Gly, Asn91Asp and parE Ile460Val mutation by broth dilution method; method in brief: as §1
Streptococcus viridans [41] = test: Antimicrobial activity against Viridans streptococcus L20 with gyrB Ser494Thr, parC Ser52Gly and Asn91Asp mutation by broth dilution method; method in brief: as §1
Streptococcus viridans [42] = test: Antimicrobial activity against Viridans streptococcus L21 with gyrB Ser494Thr and parC Lys137Asn mutation by broth dilution method; method in brief: as §1
Streptococcus viridans [43] = test: Antimicrobial activity against Viridans streptococcus L26 gyrA Ser81Phe and parC Lys137Asn mutation by broth dilution method; method in brief: as §1

Compound: C[C@H]1COc2c(N3CCN(C)CC3)c(F)cc3c(=O)c(C(=O)O)cn1c23.C[C@H]1COc2c(N3CCN(C)CC3)c(F)cc3c(=O)c(C(=O)O)cn1c23.O [LEVOFLOXACIN]
- MIC (Streptococcus oralis [1]): 1 µg/mL
- MIC (Streptococcus oralis [2]): 1 µg/mL
- MIC (Streptococcus oralis [3]): 1 µg/mL
- MIC (Streptococcus oralis [4]): 1 µg/mL
- MIC (Streptococcus oralis [5]): 1 µg/mL
- MIC (Streptococcus oralis [6]): 1 µg/mL
- MIC (Streptococcus oralis [7]): 1 µg/mL
- MIC (Streptococcus oralis [8]): 1 µg/mL
- MIC (Streptococcus oralis [9]): 1 µg/mL
- MIC (Streptococcus oralis [10]): 1 µg/mL
- MIC (Streptococcus oralis [11]): 1 µg/mL
- MIC (Streptococcus oralis [12]): 1 µg/mL
- MIC (Streptococcus oralis [13]): 2 µg/mL
- MIC (Streptococcus oralis [14]): 2 µg/mL
- MIC (Streptococcus oralis [15]): 2 µg/mL
- MIC (Streptococcus oralis [16]): 2 µg/mL
- MIC (Streptococcus oralis [17]): 2 µg/mL
- MIC (Streptococcus oralis [18]): 2 µg/mL
- MIC (Streptococcus oralis [19]): 2 µg/mL
- MIC (Streptococcus oralis [20]): 32 µg/mL
- MIC (Streptococcus oralis [21]): ≥ 32 µg/mL
- MIC (Streptococcus mitis [22]): 1 µg/mL
- MIC (Streptococcus mitis [23]): < 0.25 µg/mL
- MIC (Streptococcus mitis [24]): 0.5 µg/mL
- MIC (Streptococcus mitis [25]): 0.5 µg/mL
- MIC (Streptococcus mitis [26]): 0.5 µg/mL
- MIC (Streptococcus mitis [27]): 1 µg/mL
- MIC (Streptococcus mitis [28]): 1 µg/mL
- MIC (Streptococcus mitis [29]): 1 µg/mL
- MIC (Streptococcus mitis [30]): 1 µg/mL
- MIC (Streptococcus mitis [31]): 2 µg/mL
- MIC (Streptococcus mitis [32]): 1 µg/mL
- MIC (Streptococcus mitis [33]): 2 µg/mL
- MIC (Streptococcus mitis [34]): ≥ 32 µg/mL
- MIC (Streptococcus viridans [35]): 2 µg/mL
- MIC (Streptococcus viridans [36]): 2 µg/mL
- MIC (Streptococcus viridans [37]): 1 µg/mL
- MIC (Streptococcus viridans [38]): 1 µg/mL
- MIC (Streptococcus viridans [39]): 2 µg/mL
- MIC (Streptococcus viridans [40]): 2 µg/mL
- MIC (Streptococcus viridans [41]): 2 µg/mL
- MIC (Streptococcus viridans [42]): 2 µg/mL
- MIC (Streptococcus viridans [43]): 16 µg/mL
